Results: ChEMBL document CHEMBL2331492, “Synthesis and biological evaluation of new cytotoxic indazolo[4,3-gh]isoquinolinone derivatives” (Bioorg Med Chem Lett, 2013)
Calls of active or inactive are those of the source. The rule behind the calls is not given here.

What was measured:
[1] = Antiproliferative activity against human KB/HeLa cells after 48 hrs; assay type: functional, cell-based
Summary of the method: (§1)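 Cells seeded in supplier-recommended growth medium at line-adapted densities (linear signal range), grown 24 h at 37 °C/5% CO2, then exposed to compound; highest concentration 3.16 μM. After 45 h, resazurin (0.2 mg/mL in DPBS) added for 3 h; fluorescence at 590 nm read at 48 h. % efficacy vs untreated cells and cell-free blanks; EC50 by nonlinear regression from at least two independent assays.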

[2] = Cell cycle arrest in human KB/HeLa cells assessed as accumulation at S phase up to 11 uM after 24 hrs by flow cytometry analysis; assay type: functional, cell-based
Summary of the method: (§2)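 Exponentially dividing KB/HeLa cells (ATCC CCL17) were exposed at 37 °C to a range of compound concentrations and compared with untreated controls. Cells were prepared with the CycleTEST PLUS kit. DNA content was measured by flow cytometry (FACSCalibur), and phase distribution was derived with cell cycle analysis software.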

DNA = experiment: Binding affinity to calf thymus DNA up to 5 mM; assay type: nucleic-acid assay; details: Bos taurus
Summary of the method: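 UV-vis absorbance shift assay. Stocks of up to 5 mM were made in 5% DMSO or methanol. They were diluted in pH 7 phosphate buffer (5 mM NaH2PO4, 5 mM Na2HPO4, 70 mM NaCl) to give a maximum absorbance of about 1–2. Spectra were taken from 230–600 nm with and without 2 mg/ml calf thymus DNA, and peak shifts were compared.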

[3] = Antiproliferative activity against human RKOp27IND cells after 48 hrs; assay type: functional, cell-based; summary of the method: as §1
[4] = Antiproliferative activity against human RKOp27 cells after 48 hrs; assay type: functional, cell-based; details: RKOp27, 48 h; summary of the method: as §1
NCI-H460 [5] = experiment: Antiproliferative activity against human NCI-H460 cells after 48 hrs; assay type: functional, cell-based; details: NCI-H460, 48 h; summary of the method: as §1
SF-268 [6] = experiment: Antiproliferative activity against human SF268 cells after 48 hrs; assay type: functional, cell-based; details: SF-268, 48 h; summary of the method: as §1
SK-OV-3 [7] = experiment: Antiproliferative activity against human SKOV3 cells after 48 hrs; assay type: functional, cell-based; details: SK-OV-3, 48 h; summary of the method: as §1
SK-OV-3 [8] = experiment: Antiproliferative activity against human SKOV3 cells at 3.16 uM after 48 hrs; assay type: functional; details: SK-OV-3, 48 h
Summary of the method: (§3)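 Cells were seeded in the supplier-recommended medium and grown 24 h at 37 °C/5% CO2 before compound addition. Resazurin (0.2 mg/mL in DPBS) was added after 45 h, and fluorescence at 590 nm was read at 48 h total. % inhibition at the highest concentration (3.16 μM) was scored against untreated cells and cell-free blanks on each plate. Data came from at least two independent assays.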

[9] = Antiproliferative activity against human KB/HeLa cells at 3.16 uM after 48 hrs; assay type: functional; summary of the method: as §3
[10] = Antiproliferative activity against human RKOp27IND cells at 3.16 uM after 48 hrs; assay type: functional; summary of the method: as §3
[11] = Antiproliferative activity against human RKOp27 cells at 3.16 uM after 48 hrs; assay type: functional; details: RKOp27, 48 h; summary of the method: as §3
NCI-H460 [12] = experiment: Antiproliferative activity against human NCI-H460 cells at 3.16 uM after 48 hrs; assay type: functional; details: NCI-H460, 48 h; summary of the method: as §3
SF-268 [13] = experiment: Antiproliferative activity against human SF268 cells at 3.16 uM after 48 hrs; assay type: functional; details: SF-268, 48 h; summary of the method: as §3
[14] = Cell cycle arrest in human KB/HeLa cells assessed as accumulation at S phase at < 4 uM after 24 hrs by flow cytometry analysis; assay type: functional, cell-based; summary of the method: as §2
[15] = Cell cycle arrest in human KB/HeLa cells assessed as accumulation at S phase at < 7 uM after 24 hrs by flow cytometry analysis; assay type: functional, cell-based; summary of the method: as §2
[16] = Cell cycle arrest in human KB/HeLa cells assessed as accumulation at S phase at < 6 uM after 24 hrs by flow cytometry analysis; assay type: functional, cell-based; summary of the method: as §2

Row | Structure (SMILES) | EC50 [1] [nM] | Activity (DNA) | EC50 [3] [nM] | EC50 [4] [nM] | EC50 (NCI-H460 [5]) [nM] | EC50 (SF-268 [6]) [nM] | EC50 (SK-OV-3 [7]) [nM] | other results
1 | CN(C)CCn1nc2c3c(c(NCCC#CCCN4CC4)ccc31)C(=O)c1ccncc1-2 | 140 | Active | 350 | 70 | 60 | 240 | 310 | Activity [2]: inactive
2 | CN(C)CCn1nc2c3c(c(NCCc4ccccn4)ccc31)C(=O)c1ccncc1-2 |  |  | 3770 | 2680 | 990 |  | 1410 | 
3 | CN(C)CCn1nc2c3c(c(NCCCCCCc4ccc(N(CCCl)CCCl)cc4)ccc31)C(=O)c1ccncc1-2 |  |  |  |  |  |  |  | inhibition at 3.16 µM (SK-OV-3 [8]): < 30%; inhibition at 3.16 µM [9]: < 30%; inhibition at 3.16 µM [10]: < 30%; inhibition at 3.16 µM [11]: < 30%; inhibition at 3.16 µM (NCI-H460 [12]): < 30%; inhibition at 3.16 µM (SF-268 [13]): < 30%
4 | CN(C)CCn1nc2c3c(c(NCCC#CCCO)ccc31)C(=O)c1ccncc1-2 | 1390 | Active | 3230 | 1630 | 680 | 3450 | 1210 | 
5 | CN(C)CCn1nc2c3c(c(NCCCCCCN4CC4)ccc31)C(=O)c1ccncc1-2 | 340 | Active | 1280 | 130 | 200 | 760 | 770 | Activity [14]: Active
6 | CN(C)CCn1nc2c3c(c(NCCC4CCCN4C)ccc31)C(=O)c1ccncc1-2 (stereo unspecified) |  | Active | 460 | 370 | 160 |  | 360 | 
7 | CN(C)CCn1nc2c3c(c(NCC/C=C/CCN4CC4)ccc31)C(=O)c1ccncc1-2 | 1220 |  | 2780 | 720 | 690 | 2990 | 3220 | Activity [15]: Active
8 | CN(C)CCn1nc2c3c(c(NCCCCN4CC4)ccc31)C(=O)c1ccncc1-2 | 80 | Active | 1020 | 1000 | 70 | 420 | 530 | 
9 | O=C1c2c(O)ccc(O)c2C(=O)c2c(NCCNCCO)ccc(NCCNCCO)c21 [MITOXANTRONE] | 360 | Active | 760 | 90 | 120 | 320 | 120 | 
10 | CN(C)CCn1nc2c3c(c(NCCOS(C)(=O)=O)ccc31)C(=O)c1ccncc1-2 | 150 |  | 1830 | 170 | 250 | 390 | 550 | 
11 | CN(C)CCn1nc2c3c(c(NCCSCCO)ccc31)C(=O)c1ccncc1-2 | 960 | Active | 1060 | 550 | 150 | 660 | 400 | 
12 | CN(C)CCn1nc2c3c(c(NCCC#CCCOS(C)(=O)=O)ccc31)C(=O)c1ccncc1-2 | 390 |  | 980 | 470 | 411 | 750 | 730 | 
13 | CSCCCNc1ccc2c3c(nn2CCN(C)C)-c2cnccc2C(=O)c13 |  |  | 4760 | 2940 | 680 |  | 1360 | 
14 | CN(C)CCn1nc2c3c(c(NCCc4c[nH]c5ccccc45)ccc31)C(=O)c1ccncc1-2 |  | inactive | 1510 | 1330 | 1320 |  | 1520 | 
15 | CN(C)CCn1nc2c3c(c(NCCCCOS(C)(=O)=O)ccc31)C(=O)c1ccncc1-2 | 3170 |  |  | 1180 | 1070 |  |  | inhibition at 3.16 µM (SK-OV-3 [8]): < 30%; inhibition at 3.16 µM [10]: < 30%; inhibition at 3.16 µM (SF-268 [13]): < 30%
16 | CN(C)CCn1nc2c3c(c(NCC/C=C\CCN4CC4)ccc31)C(=O)c1ccncc1-2 | 430 |  | 1200 | 290 | 590 | 1710 | 1770 | Activity [16]: Active
17 | CN(C)CCn1nc2c3c(c(NCCCCc4ccc(N(CCCl)CCCl)cc4)ccc31)C(=O)c1ccncc1-2 | 2470 |  | 1630 | 1190 | 3760 | 4170 |  | inhibition at 3.16 µM (SK-OV-3 [8]): < 30%
18 | CN(C)CCn1nc2c3c(c(NCCN4CC4)ccc31)C(=O)c1ccncc1-2 | 70 |  | 1050 | 80 | 80 | 690 | 390 | 
19 | c1ccc2nc3ccccc3cc2c1 |  | Active |  |  |  |  |  | 
20 | CN(C)CCn1nc2c3c(c(N(C)C)ccc31)C(=O)c1ccncc1-2 | 2190 | Active | 3060 | 2630 | 770 | 1340 | 2080 | 
21 | CN(C)CCn1nc2c3c(c(NCCCCCCOS(C)(=O)=O)ccc31)C(=O)c1ccncc1-2 | 1670 |  | 1930 | 510 | 820 | 1370 | 3610 | 
22 | CN(C)CCn1nc2c3c(c(NCCc4cccs4)ccc31)C(=O)c1ccncc1-2 |  |  | 4840 | 3120 | 1470 |  | 3220 | 
23 | CN(C)CCn1nc2c3c(c(NCCc4c[nH]cn4)ccc31)C(=O)c1ccncc1-2 |  |  | 4810 | 1330 | 3020 |  | 1650 | 
24 | CN(C)CCSCCNc1ccc2c3c(nn2CCN(C)C)-c2cnccc2C(=O)c13 | 750 |  | 1790 | 920 | 310 | 2370 | 700 | 
25 | CN(C)CCn1nc2c3c(c(NCC/C=C\CCOS(C)(=O)=O)ccc31)C(=O)c1ccncc1-2 | 750 |  | 2610 | 630 | 2180 | 3070 | 5380 | 
